Values joined by “and” are separate entries in the source; they are usually repeats but may differ in a detail not shown here. Equal entries are not always repeated.
Experiments:
[1] = system: bovine brain tubulin; experiment: Tubulin polymerization assay; type: biochemical; conditions: read-out: Tubulin polymerization inhibition IC50; 2 mg/mL tubulin, 37 °C
[2] = system: HeLa; experiment: SRB assay, in vitro anticancer activity; type: cell-based; conditions: Homo sapiens, 48 h, read-out: GI50 HeLa
[3] = system: MIAPACA; experiment: SRB assay, in vitro anticancer activity; type: cell-based; conditions: Homo sapiens, MIA PaCa-2, 48 h, read-out: GI50 MIAPACA
[4] = system: MCF-7; experiment: SRB assay, in vitro anticancer activity; type: cell-based; conditions: Homo sapiens, MCF7, 48 h, read-out: GI50 MCF-7
[5] = system: caspase 3/7, 8, and 9 in HeLa, MCF-7 and MIA PaCa2 cancer cells; experiment: Caspase 3/7, 8 and 9 activation, values not assigned to a caspase or cell line; type: cell-based, human; conditions: MCF-7 and MIA PaCa2 cells, assignment and concentration not clear
[6] = system: caspase 3/7 in MCF-7 cells; experiment: Caspase-Glo 3/7 activation assay; type: cell-based, human; conditions: 20 μg ml^−1, 24 h
Outline: (§1)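 Caspase 3/7 activation in the named human cancer cells is expressed as percent activation after treatment with the test compound. Podophyllotoxin is run alongside as the positive control.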

[7] = system: HeLa and MIAPACA; experiment: SRB assay, range stated over two cell lines; type: cell-based; conditions: Homo sapiens, read-out: GI50 against HeLa and MIAPACA
[8] = system: MCF-7, HeLa and MIAPACA; experiment: SRB assay, range stated over three cell lines; type: cell-based; conditions: Homo sapiens, read-out: GI50 against three cell lines
Outline: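 Human MCF-7, HeLa and MIA PaCa-2 cancer cell lines are exposed to the test compounds, with podophyllotoxin as positive control. Growth inhibition is reported as GI50.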

[9] = system: caspase 3/7 in HeLa cells; experiment: Caspase-Glo 3/7 activation assay; type: cell-based, human; conditions: 20 μg ml^−1, 24 h
Outline: as §1

[10] = system: caspase 3/7 in MIA PaCa2 cells; experiment: Caspase-Glo 3/7 activation assay; type: cell-based, human; conditions: 20 μg ml^−1, 24 h
Outline: as §1

Row | IC50 [1] [nM] | GI50 [2] [nM] | GI50 [3] [nM] | GI50 [4] [nM] | Compound | caspase 3/7, 8, and 9 activations [5] | caspase 3/7 activation [6] [%] | GI50 [7] [nM] | GI50 [8] [nM] | caspase 3/7 activation [9] [%] | caspase 3/7 activation [10] [%]
1 | 3790 | 2190 ± 840 | 2330 ± 180 | 360 ± 170 | COc1cc([C@@H]2c3cc4c(cc3[C@@H](OCc3cc(-c5cc(Cl)cc(Cl)c5)no3)[C@H]3COC(=O)C23)OCO4)cc(OC)c1OC (some centres unmarked) [Compound 6m] | 44.8% and 53.4% and 65.0% and 63.0% and 41.9% and 51.7% |  |  |  |  | 
2 |  | 2740 ± 520 | 2280 ± 290 | 1340 ± 230 | COc1cc([C@@H]2c3cc4c(cc3[C@@H](OCc3cc(-c5cc(C)cc(C)c5)no3)[C@H]3COC(=O)C23)OCO4)cc(OC)c1OC (some centres unmarked) [Compound 6d] |  |  |  |  |  | 
3 |  | 7480 ± 690 | 6840 ± 2010 | 4320 ± 830 | COc1cc([C@@H]2c3cc4c(cc3[C@@H](OCc3cc(-c5ccc(Br)cc5)no3)[C@H]3COC(=O)C23)OCO4)cc(OC)c1OC (some centres unmarked) [Compound 6g] |  |  |  |  |  | 
4 | 1320 | 1110 ± 290 | 1540 ± 180 | 230 ± 120 | COc1cc([C@@H]2c3cc4c(cc3[C@@H](OCc3cc(-c5ccc([N+](=O)[O-])cc5)no3)[C@H]3COC(=O)C23)OCO4)cc(OC)c1OC (some centres unmarked) [Compound 6j] |  | 90.1 | 1030 to 1540 |  |  | 
5 |  | 3050 ± 1020 | 3140 ± 320 | 2130 ± 370 | COc1cc([C@@H]2c3cc4c(cc3[C@@H](OCc3cc(-c5ccc(Cl)cc5)no3)[C@H]3COC(=O)C23)OCO4)cc(OC)c1OC (some centres unmarked) [Compound 6f] |  |  |  |  |  | 
6 |  | 3830 ± 1540 | 4670 ± 1930 | 3920 ± 820 | COc1cc([C@@H]2c3cc4c(cc3[C@@H](OCc3cc(-c5cccc(C)c5)no3)[C@H]3COC(=O)C23)OCO4)cc(OC)c1OC (some centres unmarked) [Compound 6c] |  |  |  |  |  | 
7 |  | 6120 ± 1080 | 13100 ± 3270 | 4870 ± 790 | COc1cc([C@@H]2c3cc4c(cc3[C@@H](OCc3cc(-c5ccc(F)cc5)no3)[C@H]3COC(=O)C23)OCO4)cc(OC)c1OC (some centres unmarked) [Compound 6h] |  |  |  |  |  | 
8 |  | 9680 ± 3120 | 18300 ± 2870 | 3150 ± 430 | COc1cc([C@@H]2c3cc4c(cc3[C@@H](OCc3cc(-c5cccc(Cl)c5)no3)[C@H]3COC(=O)C23)OCO4)cc(OC)c1OC (some centres unmarked) [Compound 6k] |  |  |  |  |  | 

Row | Compound | IC50 [1] [nM] | GI50 [2] [nM] | GI50 [3] [nM] | GI50 [4] [nM] | caspase 3/7, 8, and 9 activations [5] | caspase 3/7 activation [6] [%] | GI50 [7] [nM] | GI50 [8] [nM] | caspase 3/7 activation [9] [%] | caspase 3/7 activation [10] [%]
9 | COc1cc([C@@H]2c3cc4c(cc3[C@H](O)[C@H]3COC(=O)[C@H]23)OCO4)cc(OC)c1OC [Podophyllotoxin, podophyllotoxin, reference compound] | 840 | 740 ± 230 | 510 ± 120 | 310 ± 190 |  | 91.9 | 510 to 740 | 310 to 510 | 86.9 | 88.6

Source: paper PMC11276401 (RSC Advances, 2024)
